Consider three molecules from ChEMBL document CHEMBL4130578, “Synthesis, biological evaluation and structure-activity relationship studies of hederacolchiside E and its derivatives as potential anti-Alzheimer agents” (Eur J Med Chem, 2018).

The subject of series [1] is PC-12. As to the kind of experiment: Cytoprotection against H2O2-induced cell injury in rat PC12 cells assessed as increase in cell viability at 20 uM preincubated for 12 hrs followed by H2O2 addition measured after 12 hrs by MTT assay. It is filed as functional, cell-based. The procedure, abridged:
(§1)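 PC12 cells grown in RPMI-1640 with 15% FBS and penicillin/streptomycin, subcultured every 2 days and cultured 8 days before use. Cells seeded at 1 × 10^4/well, after 12 h pretreated with compound 12 h, then exposed to 200 µM H2O2 for 12 h. MTT added for 4 h, formazan dissolved in DMSO, OD 490 nm read. Viability given as % of untreated control, mean ± SD, n = 3, ANOVA with Dunnett's test.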
Background: Tetrazolium dyes change colour on reduction, which living cells bring about.

Series [2] concerns PC-12. The experiment in a line: Cytoprotection against H2O2-induced cell injury in rat PC12 cells assessed as increase in cell viability at 1 to 10 uM preincubated for 12 hrs followed by H2O2 addition measured after 12 hrs by MTT assay. It is filed as functional, cell-based. The procedure, abridged: as §1
The test system of series [3] is PC-12. As to the kind of experiment: Cytotoxicity against rat PC12 cells assessed as decrease in cell viability at 50 uM after 12 hrs by MTT assay. It is filed as cell-based. The conditions noted are these: pc-12, 12 h.
For series [4], the system named is PC-12. The experiment in a line: Cytoprotection against amyloid beta (1 to 42)-induced cell injury in rat PC12 cells assessed as cell viability at 10 uM preincubated for 12 hrs followed by amyloid beta (1 to 42) addition measured after 12 hrs by MTT assay (reference value: 55.3 +/- 1.5%). To be noted: read-out: Activity. It counts as functional.
The subject of series [5] is PC-12. As to the kind of experiment: Cytoprotection against amyloid beta (1 to 42)-induced cell injury in rat PC12 cells assessed as cell viability at 50 uM preincubated for 12 hrs followed by amyloid beta (1 to 42) addition measured after 12 hrs by MTT assay (reference value: 55.3 +/- 1.5%). It is filed as functional. To be noted: read-out: Activity.
Series [6] relates to PC-12. As to the kind of experiment: Cytoprotection against amyloid beta (1 to 42)-induced cell injury in rat PC12 cells assessed as cell viability at 100 uM preincubated for 12 hrs followed by amyloid beta (1 to 42) addition measured after 12 hrs by MTT assay (reference value: 55.3 +/- 1.5%). It is filed as functional. The conditions noted are these: read-out: Activity.
For series [7], the system named is PC-12. The experiment in a line: Cytoprotection against amyloid beta (1 to 42)-induced toxicity in rat PC12 cells assessed as LDH release at 10 uM preincubated with cells followed by amyloid beta (1 to 42) addition measured after 24 hrs by LDH assay (reference value: 153%). It counts as functional.
Series [8] relates to PC-12. The experiment in a line: Cytoprotection against amyloid beta (1 to 42)-induced toxicity in rat PC12 cells assessed as LDH release at 50 uM preincubated with cells followed by amyloid beta (1 to 42) addition measured after 24 hrs by LDH assay (reference value: 153%). It is filed as functional.
In series [9] the test system is PC-12. The experiment in a line: Cytoprotection against amyloid beta (1 to 42)-induced toxicity in rat PC12 cells assessed as LDH release at 100 uM preincubated with cells followed by amyloid beta (1 to 42) addition measured after 24 hrs by LDH assay (reference value: 153%). It is filed as functional. (LDH leaks from cells whose membrane has failed.)
Series [10] concerns PC-12. The experiment in a line: Cytoprotection against amyloid beta (1 to 42)-induced oxidative damage in rat PC12 cells assessed as intracellular ROS level at 10 uM preincubated with cells followed by amyloid beta (1 to 42) addition measured after 24 hrs by DCFH-DA staining based flow cytometry (reference value: 51.4%). It counts as functional. For orientation: A flow cytometer gives signals particle by particle.

The test system of series [11] is PC-12. As to the kind of experiment: Cytoprotection against amyloid beta (1 to 42)-induced oxidative damage in rat PC12 cells assessed as intracellular ROS level at 50 uM preincubated with cells followed by amyloid beta (1 to 42) addition measured after 24 hrs by DCFH-DA staining based flow cytometry (reference value: 51.4%). It is filed as functional.
The subject of series [12] is PC-12. The experiment in a line: Cytoprotection against amyloid beta (1 to 42)-induced oxidative damage in rat PC12 cells assessed as intracellular ROS level at 100 uM preincubated with cells followed by amyloid beta (1 to 42) addition measured after 24 hrs by DCFH-DA staining based flow cytometry (reference value: 51.4%). It counts as functional.
The test system of series [13] is PC-12. As to the kind of experiment: Cytoprotection against amyloid beta (1 to 42)-induced oxidative damage in rat PC12 cells assessed as reduction in intracellular ROS level preincubated with cells followed by amyloid beta (1 to 42) addition measured after 24 hrs by DCFH-DA staining based flow cytometry. It is filed as functional, cell-based.
Series [14] has as its system PC-12. The experiment in a line: Cytoprotection against amyloid beta (1 to 42)-induced damage in rat PC12 cells assessed as reduction in intracellular MDA level preincubated with cells followed by amyloid beta (1 to 42) addition measured after 24 hrs by TBA assay. It is filed as functional, cell-based. The procedure, abridged:
(§2)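 For the MDA readout, PC12 cells were given 40 µM Aβ1-42 for 24 h with or without compound (10, 50, 100 µM). Samples were mixed with two volumes of TBA reagent (0.375% TBA, 15% trichloroacetic acid, 0.1 mM EDTA) and heated at 95 °C for 40 min. After cooling and centrifugation at 3000 × g for 10 min, supernatant A532 was read. Mean ± SD, n = 3.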

In series [15] the test system is PC-12. The experiment in a line: Cytoprotection against amyloid beta (1 to 42)-induced damage in rat PC12 cells assessed as intracellular MDA level at 10 uM preincubated with cells followed by amyloid beta (1 to 42) addition measured after 24 hrs by TBA assay. It is filed as functional. The procedure, abridged:
as §2

The test system of series [16] is PC-12. The experiment in a line: Cytoprotection against amyloid beta (1 to 42)-induced damage in rat PC12 cells assessed as intracellular MDA level at 50 uM preincubated with cells followed by amyloid beta (1 to 42) addition measured after 24 hrs by TBA assay. It is filed as functional. The procedure, abridged: as §2
Series [17] concerns PC-12. The experiment in a line: Cytoprotection against amyloid beta (1 to 42)-induced damage in rat PC12 cells assessed as intracellular MDA level at 100 uM preincubated with cells followed by amyloid beta (1 to 42) addition measured after 24 hrs by TBA assay. It is filed as functional. The procedure, abridged: as §2
Series [18] has as its system PC-12. As to the kind of experiment: Cytoprotection against H2O2-induced cell injury in rat PC12 cells assessed as increase in cell viability at 1 to 50 uM preincubated for 12 hrs followed by H2O2 addition measured after 12 hrs by MTT assay. It counts as functional, cell-based. The procedure, abridged:
as §1

Activity calls are given as the source filed them. The rule behind the calls is not given here.

Take `CC1=NN(c2ccccc2)C(=O)C1`: the outcome in the series on PC-12 [1] was Active.
`C[C@@H]1O[C@@H](O[C@H]2[C@H](O)[C@@H](O)[C@H](OC[C@H]3O[C@@H](OC(=O)[C@]45CCC(C)(C)C[C@H]4C4=CC[C@@H]6[C@@]7(C)CC[C@H](O[C@@H]8OC[C@H](O)[C@H](O)[C@H]8O)C(C)(C)[C@@H]7CC[C@@]6(C)[C@]4(C)CC5)[C@H](O)[C@@H](O)[C@@H]3O)O[C@@H]2CO)[C@H](O)[C@H](O)[C@H]1O` [CIWUJIANOSIDE C3]: in the series on PC-12 [2], the outcome was Active. Further, the Activity result in the series with PC-12 [3] is “Toxic”; with PC-12 [7], 143.7%; with PC-12 [8] it was 134.4%; in the series on PC-12 [9], 126.3%; with PC-12 [10], 45%; in the series on PC-12 [11] it was 30.7%. Also, the Activity in the series with PC-12 [12] was 20.6%; in the series with PC-12 [13], “Dose-dependent effect”; in the series with PC-12 [14], “Dose-dependent effect”; in the series on PC-12 [15] it was 2 nmol/mL; with PC-12 [16], 1.6 nmol/mL; in the series with PC-12 [17], 1.2 nmol/mL. Further, in the series with PC-12 [4], the viability at 10 µM came to 55.9%. Also, the viability at 50 µM with PC-12 [5] stood at 69.9%. Besides, in the series with PC-12 [6], the viability at 100 µM is 79.1%.
On to `C[C@@H]1O[C@@H](O[C@H]2[C@H](O[C@H]3CC[C@]4(C)[C@H]5CC=C6[C@@H]7CC(C)(C)CC[C@]7(C(=O)O[C@@H]7O[C@H](CO)[C@@H](O[C@@H]8O[C@@H](C)[C@H](O)[C@@H](O)[C@H]8O)[C@H](O)[C@H]7O)CC[C@@]6(C)[C@]5(C)CC[C@H]4C3(C)C)OC[C@H](O[C@@H]3O[C@H](CO)[C@@H](O)[C@H](O)[C@H]3O)[C@@H]2O)[C@H](O)[C@H](O)[C@H]1O`, for which the outcome in the series on PC-12 [18] was Active. Further, the viability at 10 µM in the series on PC-12 [4] came to 59.3%. For the same molecule, the viability at 50 µM with PC-12 [5] was 63.3%.
